Data set [1] in a line: melting temperature; fluorescence melt of hairpins on a sequencing array, two-state fit, raised by 9.35 °C to match UV melts. Conditions: sodium 0.088 M. The gist of the method:
(§1)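 Melting temperature and folding enthalpy were obtained by bootstrapped two-state fitting. Fits used Cy3 fluorescence of library hairpins with annealed Cy3 and quencher oligos on a sequenced MiSeq flow cell, imaged in 50 mM Na-HEPES pH 8.0, 25 mM NaCl in 2.5 °C steps up to 60 °C and normalised to pre-quench Cy3 and control constructs. Four replicates were combined by inverse-variance weighting, and fitted temperatures were raised by 9.35 °C to match UV melts.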

Data set [2] is described as follows: folding enthalpy; higher = less favourable; fluorescence melt of hairpins on a sequencing array, two-state fit. The following applies: sodium 0.088 M. The gist of the method:
as §1

From the array DNA melting data of Ke et al. (doi:10.1101/2024.01.08.574731) come the findings set out here.

Take GATCCAAATCTGGATC ((((((....)))))): the Tm in data set [1] stood at 47.4 °C. The folding enthalpy in data set [2] was -33.8 kcal/mol.

For GATCCAACACTGGATC ((((((....)))))), in data set [1], the Tm amounted to 48.1 °C. In addition, in data set [2], the folding enthalpy was -43 kcal/mol.

Consider GATCCAACCATGGATC ((((((....)))))), for which the Tm in data set [1] is 50 °C. In addition, in data set [2], the folding enthalpy was -35.5 kcal/mol.

For GATCCAACTCTGGATC ((((((....)))))), in data set [1], the Tm was determined as 49.2 °C. Further, the folding enthalpy in data set [2] is -30.9 kcal/mol.

With GATCCAAGATTGGATC ((((((....)))))), the Tm in data set [1] is 50.3 °C. Also, the folding enthalpy in data set [2] was -40 kcal/mol.

Regarding GATCCAAGTATGGATC ((((((....)))))), in data set [1], the Tm turned out to be 50.3 °C. Further, in data set [2], the folding enthalpy was -36.5 kcal/mol.

GATCCAAGTTTGGATC ((((((....)))))): the Tm in data set [1] stood at 52.1 °C. Moreover, in data set [2], the folding enthalpy is -41.1 kcal/mol.

With GATCCAATAATGGATC ((((((....)))))), the Tm in data set [1] is 47.5 °C. Further, the folding enthalpy in data set [2] is -31.1 kcal/mol.

In the case of GATCCAATCTGGATC ((((((...)))))), in data set [1], the Tm amounted to 51.8 °C. The folding enthalpy in data set [2] is -33.1 kcal/mol.

In the case of GATCCACAAGTGGATC ((((((....)))))), the Tm in data set [1] was determined as 57.9 °C. For the same sequence, the folding enthalpy in data set [2] is -38.6 kcal/mol.

Consider GATCCACAATGGATC ((((((...)))))), for which, in data set [1], the Tm turned out to be 48.3 °C. For the same sequence, the folding enthalpy in data set [2] is -30.7 kcal/mol.

GATCCACACTGGATC ((((((...)))))): the Tm in data set [1] is 50.7 °C. Also, the folding enthalpy in data set [2] is -33.2 kcal/mol.

With GATCCACAGGTGGATC ((((((....)))))), the Tm in data set [1] came out at 57 °C. Besides, in data set [2], the folding enthalpy was -40.9 kcal/mol.

As for GATCCACCCGTGGATC ((((((....)))))), the Tm in data set [1] was found to be 57.9 °C. The folding enthalpy in data set [2] is -40.4 kcal/mol.

For GATCCACCCTGGATC ((((((...)))))), the Tm in data set [1] was found to be 51 °C. Further, the folding enthalpy in data set [2] was -33.8 kcal/mol.

Regarding GATCCACGGTGGATC ((((((...)))))), the Tm in data set [1] is 50.6 °C. Also, the folding enthalpy in data set [2] was -43.6 kcal/mol.

Turning to GATCCACTAATGGATC ((((((....)))))), the Tm in data set [1] was 49.8 °C. Also, the folding enthalpy in data set [2] was -32.7 kcal/mol.

Take GATCCACTATTGGATC ((((((....)))))): the Tm in data set [1] is 49.8 °C. For the same sequence, the folding enthalpy in data set [2] was -40.9 kcal/mol.

In the case of GATCCACTCATGGATC ((((((....)))))), the Tm in data set [1] amounted to 52.5 °C. In data set [2], the folding enthalpy was -41.5 kcal/mol.

As for GATCCACTCCTGGATC ((((((....)))))), the Tm in data set [1] was 50.3 °C. In addition, the folding enthalpy in data set [2] is -38.4 kcal/mol.

In the case of GATCCACTTTTGGATC ((((((....)))))), the Tm in data set [1] was 50.6 °C. In data set [2], the folding enthalpy is -34.6 kcal/mol.

Turning to GATCCAGATGTGGATC ((((((....)))))), the Tm in data set [1] is 51.1 °C. For the same sequence, the folding enthalpy in data set [2] is -35.4 kcal/mol.

As to GATCCAGCAATGGATC ((((((....)))))), the Tm in data set [1] was 56.8 °C. Also, the folding enthalpy in data set [2] is -41.6 kcal/mol.

GATCCAGCCGTGGATC ((((((....)))))): the Tm in data set [1] amounted to 52.8 °C. Besides, the folding enthalpy in data set [2] is -41.2 kcal/mol.

For the sequence GATCCAGCTGTGGATC ((((((....)))))), in data set [1], the Tm is 50.3 °C. Moreover, the folding enthalpy in data set [2] is -38.8 kcal/mol.

On to GATCCAGCTTGGATC ((((((...)))))), for which the Tm in data set [1] turned out to be 52 °C. Besides, the folding enthalpy in data set [2] is -32.9 kcal/mol.

Consider GATCCAGGAAACTGGGTC ((.((((....)))).)), for which the Tm in data set [1] was 49.9 °C. The folding enthalpy in data set [2] is -29.9 kcal/mol.

GATCCAGGCATGGATC ((((((....)))))): the Tm in data set [1] came out at 57.8 °C. Further, the folding enthalpy in data set [2] is -45.8 kcal/mol.

In the case of GATCCAGGTGTGGATC ((((((....)))))), in data set [1], the Tm turned out to be 52 °C. In data set [2], the folding enthalpy is -44.8 kcal/mol.

Take GATCCAGTCATGGATC ((((((....)))))): in data set [1], the Tm came out at 58.3 °C. The folding enthalpy in data set [2] is -39.8 kcal/mol.

On to GATCCAGTCTTGGATC ((((((....)))))), for which, in data set [1], the Tm was determined as 53.5 °C. Further, the folding enthalpy in data set [2] is -43.5 kcal/mol.

Regarding GATCCAGTGATGGATC ((((((....)))))), the Tm in data set [1] came to 56.6 °C. Also, the folding enthalpy in data set [2] was -35.2 kcal/mol.

Take GATCCAGTGTGGATC ((((((...)))))): the Tm in data set [1] worked out at 51.6 °C. In addition, in data set [2], the folding enthalpy was -33 kcal/mol.

GATCCATAGCTGGATC ((((((....)))))): the Tm in data set [1] is 49.2 °C. Further, the folding enthalpy in data set [2] is -33.4 kcal/mol.

For the sequence GATCCATAGTTGGATC ((((((....)))))), the Tm in data set [1] is 50.6 °C. The folding enthalpy in data set [2] is -33.2 kcal/mol.

On to GATCCATCAATGGATC ((((((....)))))), for which the Tm in data set [1] came to 52.3 °C. Moreover, in data set [2], the folding enthalpy was -44 kcal/mol.

As to GATCCATCCTGGATC ((((((...)))))), in data set [1], the Tm is 52.7 °C. The folding enthalpy in data set [2] is -43 kcal/mol.

Take GATCCATCTATGGATC ((((((....)))))): in data set [1], the Tm amounted to 55.8 °C. Also, in data set [2], the folding enthalpy is -39.3 kcal/mol.
